This note sets out measurements from ChEMBL document CHEMBL1143356, “Synthesis and characterization of a peripherally restricted CB1 cannabinoid antagonist, URB447, that reduces feeding and body-weight gain in mice” (Bioorg Med Chem Lett, 2009).

In series [1] the target is T1, Cannabinoid receptor 1 (Rattus norvegicus, UniProt P20272). Put plainly: Displacement of [3H]WIN-55212-2 from CB1 receptor in rat cerebellar membrane by liquid scintillation counting. In kind it is cell membranes, Cerebellum. For orientation: Displacement assays read how much labelled ligand stays bound in the presence of the test substance.
The target of another series is Cannabinoid receptor 2 (Homo sapiens, UniProt P34972). Put plainly: Displacement of [3H]WIN-55212-2 from human CB2 receptor expressed in CHO-K1 cells by liquid scintillation counting. The class given is cell-based.
The test system of series [2] is Mus musculus. As to the kind of experiment: Inhibition of WIN-55212-2-induced hypothermia in Swiss mouse assessed as change in body temperature at 2 mg/kg ip administered 30 mins before WIN-55212-2 challenge. On the set-up: dose 2 mg/kg. In kind it is functional, organism-based. The method in brief:
(§1)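 Mice dosed i.p. Rectal temperature taken with a digital probe and reported as change from baseline.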

Series [3] concerns Mus musculus. Put plainly: Antianalgesic activity in Swiss mouse assessed as inhibition of (R)-methanandamide-induced analgesic effect at 2 mg/kg, ip administered 30 mins before (R)-methanandamide challenge measured for 45 mins by formalin planter test. In kind it is functional, organism-based. On the set-up: dose 2 mg/kg. Put shortly:
(§2)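 Formalin test in mice. Inject 10 μL of 5% formaldehyde (vehicle: saline/5% PEG-400/5% Tween-80) into the plantar paw, with (R)-methanandamide dissolved in the formalin. Give the antagonist i.p. 30 min before formalin. A blinded observer scores paw licking and biting for 45 min (phase I 0-15 min, phase II 15-45 min).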

Series [4] deals with Mus musculus. Put plainly: Inhibition of WIN-55212-2-induced catalepsy in Swiss mouse at 5 mg/kg ip administered 30 mins before WIN-55212-2 challenge measured after 30 mins by ring catalepsy test. The class given is functional, organism-based. Set-up: dose 5 mg/kg. Put shortly:
(§3)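 Mice dosed i.p. Ring test scored by a blinded observer as total time cataleptic during a 3-min observation.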

In series [5] the test system is Mus musculus. Put plainly: Antiobesity activity in ob/ob mouse assessed as reduction of food intake at 20 mg/kg, ip once daily for 2 weeks. In kind it is functional, organism-based. On the set-up: dose 20 mg/kg.
Series [6] deals with Mus musculus. As to the kind of experiment: Anorexic activity in Swiss mouse assessed as reduction of food intake at 5 mg/kg, ip administered 30 mins before dark onset after 24 hrs. The class given is functional, organism-based. On the set-up: dose 5 mg/kg. The method in brief: (§4)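 Male Swiss mice (20-25 g) housed singly in automated feeding cages after 4 days of habituation. Dose i.p. in saline/10% PEG-400/10% Tween-80 before dark onset. Weight of food removed is logged continuously and expressed as food per kg body weight.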

Series [7] can be described thus: Plasma concentration in Swiss mouse at 20 mg/kg, ip after 30 mins. In kind it is ADME, organism-based. To be noted: read-out: Cmax. Set-up: dose 20 mg/kg, route intraperitoneal. Put shortly:
(§5)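 Mice dosed i.p. Blood and snap-frozen tissue are extracted in CH3OH:CHCl3:H2O and analysed by LC/MS on a cyano column with a water/methanol gradient containing acetic acid and ammonium acetate, at 0.4 mL/min.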

Series [8] has as its system Mus musculus. Put plainly: Inhibition of WIN-55212-2-induced hypothermia in Swiss mouse assessed as change in body temperature at 20 mg/kg ip administered 30 mins before WIN-55212-2 challenge. In kind it is functional, organism-based. Set-up: dose 20 mg/kg. The method in brief: as §1
Series [9] concerns Mus musculus. As to the kind of experiment: Inhibition of WIN-55212-2-induced catalepsy in Swiss mouse at 20 mg/kg ip administered 30 mins before WIN-55212-2 challenge measured after 30 mins by ring catalepsy test. The class given is functional, organism-based. Set-up: dose 20 mg/kg. Put shortly:
as §3

For series [10], the target named is Cannabinoid receptor 2 (Mus musculus) (UniProt P47936). As to the kind of experiment: Agonist activity at mouse CB2 receptor expressed in HEK293 cells assessed as cAMP accumulation at 1 uM by radioimmunoassay. The class given is functional, cell-based. The method in brief:
(§6)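 Stably transfected HEK cells carrying mouse CB2. Rinse in HEPES buffer (15 min), preincubate with IBMX 10 mM (15 min), then incubate with IBMX ± isoproterenol 10 μM (15 min), all at 37 °C in a shaking bath. Cannabinoid is present in both the preincubation and the incubation.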

The test system of series [11] is Mus musculus. Put plainly: Antiobesity activity in ob/ob mouse assessed as reduction of body weight gain at 20 mg/kg, ip once daily for 2 weeks. On the set-up: dose 20 mg/kg. In kind it is functional, organism-based.
Series [12] can be described thus: Drug level in Swiss mouse white adipose tissue at 20 mg/kg, ip after 15 mins. Set-up: dose 20 mg/kg, route intraperitoneal. In kind it is ADME, organism-based. To be noted: in vivo, 0.25 h. The method in brief: as §5
In series [13] the target is T1, Cannabinoid receptor 1. Put plainly: Antagonist activity at CB1 receptor in rat cerebellar membrane assessed as inhibition of WIN-55212-2-induced [35S]GTPgammaS binding by liquid scintillation counting. In kind it is functional, cell membranes, Cerebellum. The method in brief: (§7)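 Rat cerebellar membranes (20 μg) from freshly dissected cerebella. Incubate 90 min at 30 °C with 0.05 nM [35S]GTPγS and graded compound concentrations, in 20 mM Tris pH 7.4 with 5 mM MgCl2, 0.1 M NaCl, 30 μM GDP, adenosine deaminase, 0.02% BSA and PMSF. Run ± 10 μM WIN-55212-2. Stop by centrifugation at 4 °C, wash the pellet, and count by liquid scintillation.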

Series [14] has as its system Mus musculus. Put plainly: Antianalgesic activity in Swiss mouse assessed as inhibition of (R)-methanandamide-induced analgesic effect at 20 mg/kg, ip administered 30 mins before (R)-methanandamide challenge measured for 45 mins by formalin planter test. In kind it is functional, organism-based. Set-up: dose 20 mg/kg. Put shortly:
as §2

For series [15], the target named is Cannabinoid receptor 1 (Rattus norvegicus) (UniProt P20272). Put plainly: Antagonist activity at CB1 receptor in rat cerebellar membrane by [35S]GTPgammaS binding assay. The class given is functional, cell membranes. To be noted: Cerebellum. The method in brief:
as §7
Background: GTPγS is a poorly hydrolysed GTP analogue; its binding reports G protein activation.

The nature of series [16]: Lipophilicity, log P of the compound. The class given is physicochemical. To be noted: octanol/water.
For series [17], the system named is Mus musculus. Put plainly: Anorexic activity in Swiss mouse assessed as reduction of food intake at 20 mg/kg, ip administered 30 mins before dark onset after 24 hrs. The class given is functional, organism-based. Set-up: dose 20 mg/kg. The method in brief:
as §4

Series [18] concerns Mus musculus. Put plainly: Effect on motor activity in Swiss mouse assessed as number of light beam interruptions projecting across each cage at 20 mg/kg, ip. The class given is functional, organism-based. On the set-up: dose 20 mg/kg. Put shortly:
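Male Swiss mice in the automated cages, dosed i.p. in saline/PEG-400/Tween-80 vehicle. Activity is counted as light-beam interruptions, recorded at the same time as feeding.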

Series [19] addresses Cannabinoid receptor 2 (Mus musculus) (UniProt P47936). As to the kind of experiment: Agonist activity at mouse CB2 receptor expressed in HEK293 cells assessed as inhibition of isoproterenol-induced cAMP accumulation at 1 uM by radioimmunoassay. In kind it is functional, cell-based. Put shortly:
as §6

SMILES strings stand for the structures. Active and inactive are the calls of the source. The calls are words filed in the database; no cut-off is given here. Bounds are passed on as bounds.

Cannabinoid receptor 2, sequence (P34972 whole entry): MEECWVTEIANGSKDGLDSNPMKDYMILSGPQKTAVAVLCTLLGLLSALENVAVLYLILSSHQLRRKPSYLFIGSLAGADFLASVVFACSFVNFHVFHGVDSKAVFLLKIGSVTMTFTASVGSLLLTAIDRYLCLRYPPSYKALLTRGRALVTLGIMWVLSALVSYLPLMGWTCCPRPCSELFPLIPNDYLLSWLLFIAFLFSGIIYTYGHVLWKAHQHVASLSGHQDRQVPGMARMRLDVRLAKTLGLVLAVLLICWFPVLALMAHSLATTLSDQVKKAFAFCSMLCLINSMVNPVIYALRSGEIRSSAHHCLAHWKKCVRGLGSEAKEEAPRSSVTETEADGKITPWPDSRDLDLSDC
T1 sequence (P20272 whole entry): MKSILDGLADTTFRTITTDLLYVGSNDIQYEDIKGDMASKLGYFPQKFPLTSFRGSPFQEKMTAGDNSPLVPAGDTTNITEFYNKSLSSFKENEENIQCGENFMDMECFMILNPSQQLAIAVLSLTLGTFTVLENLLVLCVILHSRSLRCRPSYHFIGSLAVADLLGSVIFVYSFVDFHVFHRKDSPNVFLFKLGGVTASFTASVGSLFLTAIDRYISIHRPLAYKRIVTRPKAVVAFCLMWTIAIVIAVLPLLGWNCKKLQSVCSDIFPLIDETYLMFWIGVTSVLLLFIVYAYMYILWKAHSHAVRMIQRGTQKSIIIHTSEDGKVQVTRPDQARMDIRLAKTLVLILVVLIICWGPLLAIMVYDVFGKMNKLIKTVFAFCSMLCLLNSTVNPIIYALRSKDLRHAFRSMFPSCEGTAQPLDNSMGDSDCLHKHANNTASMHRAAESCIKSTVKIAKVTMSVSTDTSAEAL
Cannabinoid receptor 2 (Mus musculus), sequence (P47936 whole entry): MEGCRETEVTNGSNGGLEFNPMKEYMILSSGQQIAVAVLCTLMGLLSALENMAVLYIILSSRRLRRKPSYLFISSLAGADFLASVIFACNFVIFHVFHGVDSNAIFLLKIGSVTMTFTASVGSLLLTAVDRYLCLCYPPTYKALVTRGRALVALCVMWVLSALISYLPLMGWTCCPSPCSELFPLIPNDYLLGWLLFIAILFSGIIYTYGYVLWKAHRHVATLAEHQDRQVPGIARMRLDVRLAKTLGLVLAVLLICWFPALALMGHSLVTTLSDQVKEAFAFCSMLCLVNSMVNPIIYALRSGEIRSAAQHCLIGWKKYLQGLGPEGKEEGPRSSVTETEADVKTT
Cannabinoid receptor 1 (Rattus norvegicus), sequence (P20272 whole entry): as the sequence (P20272 whole entry) above

Take `Cc1c(C(=O)c2ccccc2)cc(-c2ccccc2)n1Cc1ccc(Cl)cc1`: the IC50 – broadly, the concentration needed to halve the response being measured – on Cannabinoid receptor 1 [1] is more than 1000 nM; on Cannabinoid receptor 2 it was 498 nM.

`Cc1c(C(=O)NC2C3CC4CC(C3)CC2C4)c(Br)c(-c2ccccc2)n1Cc1ccc(Cl)cc1` (configuration not stated): the IC50 is more than 1000 nM at Cannabinoid receptor 1 [1] and 123 nM at Cannabinoid receptor 2.

On to `Cc1[nH]c(-c2ccccc2)c(N)c1C(=O)c1ccccc1`, for which the IC50 at Cannabinoid receptor 1 [1] and on Cannabinoid receptor 2 was more than 1000 nM throughout.

Regarding `Cc1c(C(=O)NN2CCCCC2)nn(-c2ccc(Cl)cc2Cl)c1-c1ccc(Cl)cc1`, the outcome with Mus musculus [2], with Mus musculus [3], in the series on Mus musculus [4] and with Mus musculus [5] was Active.

As to `Cc1c(C(=O)NC2CC3CCC2C3)cc(-c2ccccc2)n1Cc1ccc(Cl)cc1` (configuration not stated), the 50% inhibitory concentration (IC50) on Cannabinoid receptor 1 [1] is more than 1000 nM; at Cannabinoid receptor 2 it was 420 nM.

With `Cc1c(C(=O)NN2CCCCC2)cc(-c2ccccc2)n1Cc1ccc(Cl)cc1`, the IC50 at Cannabinoid receptor 1 [1] and at Cannabinoid receptor 2 was more than 1000 nM each time.

Regarding `Cc1c(C(=O)NC2C3CC4CC(C3)CC2C4)cc(-c2ccccc2)n1Cc1ccc(Cl)cc1` (configuration not stated), the IC50 was 70 nM on Cannabinoid receptor 1 [1] and 11 nM on Cannabinoid receptor 2.

As to `Cc1c(C(=O)c2ccccc2)c(N)c(-c2ccccc2)n1Cc1ccc(Cl)cc1`, the outcome (in the series on Mus musculus [6]; in the series with Mus musculus [8]; with Mus musculus [9]; in series [15]; in the series with Mus musculus [17]; in the series on Mus musculus [18]) was inactive. For the same molecule, in [7], the concentration at 0.5 h is 596 nM. For the same molecule, the concentration for half-maximal inhibition (IC50) on Cannabinoid receptor 1 [1] came out at 313 nM; on Cannabinoid receptor 2, 41 nM. Further, the Activity is 5.9 pmol in [10] and 14.3 pmol in [19]. Also, the outcome in the series on Mus musculus [11] and with Mus musculus [14] was Active. This molecule had a Cmax in [12] of 42 nmol/g. Besides, the EC50 – broadly, the concentration giving half of the maximal effect – at Cannabinoid receptor 1 [13] was 4900 nM. The lipophilicity (logP) (usually the decadic logarithm of the partition coefficient of the neutral form, usually between octanol and water) in [16] worked out at 6.39.
